# Compound activity deposited in PubChem BioAssay by Johns Hopkins Ion Channel Center.
# In the library only some 3.7% were active in any assay of this set; here they are far more common.
# KCNQ1 act: human KCNQ1 channel potentiation or activation. CHO-K1 KCNQ1, thallium flux FluxOR fluorescence; hits give high values. AID 2648. P51787. B-score at 10 µM. actives 0.35% (n = 310,000);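 active = fluorescence ratio B-score, a plate-corrected score, at least three library SD, with initial intensity B-score within 5 SD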
#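 Assay system: stable KCNQ1 CHO-K1 line; medium: assay buffer, equal DMSO in all wells; timing: 90 min dye loading and 20 min compound exposure, both at room temperature; technique: kinetic FluxOR thallium fluorescence, 10-s 1-Hz baseline, 110-s post-stimulus read; read-out basis: B score of baseline-normalized fluorescence ratio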
# hERG rescue: shields human hERG channel from block by proarrhythmic agents; AID 1511; actives 0.51% (n = 310,000); activation (rescue from dofetilide block), less the hit threshold, % at 10 µM; CHO-hERG, FluxOR thallium flux, dofetilide IC70 present;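 active = activation above the mean of controls blocked by dofetilide plus 5 SD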;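 also: thallium influx through hERG after potassium depolarization seen as dye fluorescence rise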
# KCNK9 block: inhibitors of human KCNK9 two-pore domain potassium channel; B-score at 10 µM; actives 1.2% (n = 310,000); HEK293 KCNK9, FluxOR thallium flux fluorescence; hits give low values; Q9NPC2;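 active = ratio B-score over 3 SD below the library mean, with starting fluorescence within 5 SD of its mean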;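 also: negative B-score means less thallium flux so channel inhibition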
# Target sequence (Q9NPC2 whole entry, looked up, the tested form may be a part): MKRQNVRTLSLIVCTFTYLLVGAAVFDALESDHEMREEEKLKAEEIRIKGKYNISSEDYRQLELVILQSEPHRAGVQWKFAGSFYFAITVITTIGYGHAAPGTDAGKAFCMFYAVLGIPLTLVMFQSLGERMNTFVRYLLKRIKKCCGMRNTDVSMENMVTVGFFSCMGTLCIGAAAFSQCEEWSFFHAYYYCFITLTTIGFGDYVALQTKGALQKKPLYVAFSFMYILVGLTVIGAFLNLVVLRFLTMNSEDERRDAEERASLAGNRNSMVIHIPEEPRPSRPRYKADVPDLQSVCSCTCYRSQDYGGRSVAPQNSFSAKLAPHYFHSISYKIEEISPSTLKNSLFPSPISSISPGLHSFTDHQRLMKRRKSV
# KCNK3 block: human KCNK3 channel inhibition, primary screen | O14649 | CHO-KCNK3 thallium flux, FluxOR fluorescence; hits give low values | B-score at 10 µM | actives 0.84% (n = 340,000) | AID 602410;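 active = B-score under library mean minus 4 SD, starting fluorescence ratio at most library mean plus 5 SD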;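 also: more negative B-score means stronger inhibition of thallium flux through KCNK3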
# KCNQ1 block: human KCNQ1 channel inhibition; P51787; CHO-K1 KCNQ1, FluxOR thallium flux fluorescence; hits give high values; B-score at 10 µM; actives 1.3% (n = 310,000); AID 2642;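 active = compounds whose thallium flux B-score, printed positive for inhibition, exceeds three library SD while starting fluorescence stays within three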;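 also: channel opened by potassium depolarization with thallium stimulus after 20 min compound exposure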
# Kir21 inh: inhibitors of mouse Kir2.1 inward-rectifier potassium channel; P35561; HEK293-Kir2.1, FluxOR thallium flux fluorescence; hits give low values; B-score at 10 µM; actives 0.85% (n = 310,000); AID 1672;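 active = fluorescence ratio B-score at or below minus 3 SD of library scores, with starting-brightness B-score within 2 SD, cut at about -4.2 in these data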;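 also: channel flux triggered by added potassium and thallium sulfate stimulus; B-score of peak minus minimum fluorescence over baseline after thallium stimulus; more negative B-score means stronger Kir2.1 block with less thallium influx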
# KCNK3 inh conf: human KCNK3 channel inhibition, confirmation assay. shares compounds with KCNK3 block. AID 651638. ratio percent of control, % at 10 µM. CHO-KCNK3 thallium flux, FluxOR fluorescence; 0% buffer, 100% carvedilol maximal block. actives 99% (n = 2,400);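 active = ratio percent of control, averaged over triplicates, above buffer control mean plus 5 SD, cut at about 64% in these data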;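 also: ratio is the fluorescence rise from min to max over baseline after thallium stimulus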
# KCNK3 uninduced: counter-screen for KCNK3 inhibitors: effect in non-induced cells; thallium flux ratio (lower = more inhibition) at 10 µM; AID 651747; actives 40% (n = 2,400); non-induced KCNK3 parental cells, FluxOR thallium flux; hits give low values; shares compounds with KCNK3 block;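 active = thallium flux ratio, averaged over three wells, more than 5 SD below the buffer control mean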;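 also: host cells are CHO cells without KCNK3 induction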
# A number is an active result; i = inactive; nt = no result shown.
SMILES,KCNQ1 act,hERG rescue,KCNK9 block,KCNK3 block,KCNQ1 block,Kir21 inh,KCNK3 inh conf,KCNK3 uninduced
CCOC(=O)c1nc(C)sc1-c1ccnn1S(=O)(=O)c1ccc(C)cc1,i,i,i,i,i,i,nt,nt
Cc1cc(N2C3CCC2CC(O)(c2ccc(F)cc2)C3)nc(-c2ccccc2)n1 (stereo not given),i,i,i,-10,i,i,101,0.15
CC1=C(C(=O)N2CCOCC2)C(c2ccc(Cl)cc2)NC(=S)N1 (stereo not given),i,i,i,i,i,i,nt,nt
O=C(Nc1ccc2c(c1)N(S(=O)(=O)c1cccs1)CCC2)c1c(F)cccc1F,i,i,i,-8.71,i,i,100.7,i
COc1ccc(-c2[nH]ncc2N=Nc2ccccc2)cc1,i,i,i,-9.2,i,i,88,i
Cc1cc(OCc2cc(C(=O)N(C)Cc3ccccn3)no2)cc(C)c1Cl,i,i,i,i,i,i,nt,nt
O=C(/C=C/c1ccccc1Cl)c1cccnc1,i,i,i,-9.7,i,i,86,i
Cc1cccc(C)c1NC(=O)/C(C#N)=C/c1cccs1,i,i,i,i,i,i,nt,nt
Cc1ccc2nc(-c3ccccc3)cc(C(=O)N(C)CC(=O)Nc3ccccc3Br)c2c1,i,i,i,-14,i,i,110,i
COc1ccc(CNn2c(-c3cccs3)nc3ccccc3c2=O)cc1OC,i,i,i,-9.3,i,i,91,i
N#Cc1cnc(NCc2ccc(Cl)cc2Cl)nc1,i,i,i,-12,i,i,108,i
O=C(Nc1cccc(-c2cn3c(n2)SCC3)c1)c1ccc2c(c1)OCO2,i,i,i,-11,i,i,104,i
Nc1nn(-c2ccccc2)c(N)c1N=Nc1ccccc1F,i,i,i,i,i,i,nt,nt
COc1ccc(NC(=O)c2cccc(-c3ccc(O)cc3)c2)cn1,i,i,i,i,i,i,nt,nt
Cc1ccccc1NC1=C(Cl)C(=O)OC1OC(=O)c1ccccc1C (stereo not given),i,i,i,-11.7,i,i,127.7,0.11
COc1cc2ccccc2cc1C(=O)N(CCN(C)C)c1nc2ccc(C)cc2s1,i,i,i,i,i,i,nt,nt
Cc1c(C(=O)Nc2ccc(Cl)cc2)c2ccccn2c1CCc1ccncc1,i,i,i,-9.7,i,i,109,0.14
Cc1cc(C=NCCO)c(C)n1-c1cc(Cl)ccc1Cl,i,i,i,i,i,i,nt,nt
CCOC(=O)C1CCCCN1Cc1ccc(-c2ccccc2)cc1 (stereo not given),i,i,i,i,i,i,nt,nt
COc1cc(NC(=O)c2ccccc2)c(OC)cc1NC(=O)CN1CCOCC1,i,i,i,i,i,i,nt,nt
CCOC(=O)C(CC)n1cnc2c(nnn2-c2ccccc2)c1=O (stereo not given),i,i,i,i,i,i,nt,nt
COc1ccc(OC)c(-c2csc(NC(=O)Cc3ccc(F)cc3)n2)c1,i,i,i,-11,i,i,114,i
CCn1cc(Cl)c(C(=O)NNC(=O)CCn2ccc([N+](=O)[O-])n2)n1,i,i,i,i,i,i,nt,nt
COc1ccc(-c2csc3ncnc(N4CCN(c5ccccc5[N+](=O)[O-])CC4)c23)cc1,i,i,i,-8.74,8,i,96.7,i
COc1ccccc1NC(=O)Nc1nc(CC(=O)Nc2ccc(OC)c(OC)c2)cs1,i,i,i,i,i,i,nt,nt
SMILES,KCNQ1 act,hERG rescue,KCNK9 block,KCNK3 block,KCNQ1 block,Kir21 inh,KCNK3 inh conf,KCNK3 uninduced
CCOc1ccc(C2c3c(oc4ccccc4c3=O)C(=O)N2c2ccc(C)cn2)cc1OC (stereo not given),i,i,i,-11,i,i,99,i
Cc1ccccc1OCc1nc(-c2ccc(Br)o2)no1,i,i,i,-12,i,i,98,i
COc1cc(Cl)c(C)cc1NC(=O)CSc1ccc(C)cc1,i,i,i,i,i,i,nt,nt
CC(C)(CNC(=S)NCCc1ccccc1)CNC(=S)NCCc1ccccc1,i,i,i,-9.4,14,i,116,0.1
Cc1ccc(N(CC(=O)NC(C)C)C(=O)CCC(=O)Nc2nccs2)cc1C,i,i,i,i,i,i,nt,nt
Cc1cccc(NC(=O)CSCC(=O)Nc2ccccc2N2CCCC2)c1,i,i,i,-9.6,i,-4.27,87.3,i
Cc1ccc(-c2c(C(=O)O)c3ccccc3[nH]c2=O)cc1,i,i,i,i,i,i,nt,nt
Cc1ccc(OCC(O)CN2CCN(Cc3ccc4c(c3)OCO4)CC2)cc1C (stereo not given),i,i,i,i,i,i,nt,nt
COCCOc1nc2c(c(=O)n(C)c(=O)n2C)n1Cc1cccc(OC)c1,i,i,i,-11,i,i,66.0,i
O=C(COC(=O)Cc1cccc(F)c1)NCCc1ccccc1,nt,nt,nt,i,nt,nt,nt,nt
COc1ccc([C@H]2[C@H](C(=O)OC(C)(C)C)N3N=Cc4ccccc4C3C23C(=O)c2ccccc2C3=O)cc1OC (stereo not given in full),i,i,i,i,i,i,nt,nt
CCN1C(=O)/C(=C\c2ccncc2)SC1=S,i,i,i,i,i,i,nt,nt
N#CC1=C(N)NC(SCC(=O)Nc2ccccc2)=C(C#N)C12CCCCC2,i,i,i,-9.48,i,i,106.0,0.139
NCCCC(=O)N1c2ccccc2Sc2ccc(Cl)cc21,i,i,i,i,i,i,nt,nt
COc1cc(/C=C/C(=O)Nc2cc(S(=O)(=O)N3CCOCC3)ccc2N2CCCC2)cc(OC)c1OC,i,i,i,i,i,i,nt,nt
O=C(c1ccc2ccccc2c1)N1CCN(S(=O)(=O)/C=C/c2ccccc2)CC1,i,i,i,-9.1,i,i,96,i
Cc1ccc(NC(=S)N(CCN(C)C)C(C)c2ccco2)cc1C (stereo not given),i,i,i,i,i,i,nt,nt
NC(=O)c1c(NC(=O)CSc2nc3c(c(C(F)(F)F)n2)CCc2ccccc2-3)sc2c1CCCC2,i,i,i,i,i,i,nt,nt
Cc1cccc(NC(=S)N(Cc2ccco2)C(C)c2cccs2)c1 (stereo not given),i,i,i,-9.71,i,i,94.0,i
O=C(Nc1cccc(-c2cn3ccccc3n2)c1)c1ccccc1,i,i,i,-12,i,i,112,i
CC(=O)Oc1c(S(=O)(=O)c2ccc(C)cc2)c(C)nn1C(C)(C)C,i,i,i,i,i,i,nt,nt
COc1ccc(CNC(=O)CCS(=O)(=O)c2ccc3c(c2)NC(=O)CS3)cc1,i,i,i,i,i,i,nt,nt
